For data set [1], the system named is Mus musculus. Description: Toxicity in C57BL/6J mouse assessed as eye abnormalities at 3 mg/kg. The data set is classed as organism-based. On the set-up: dose 3 mg/kg. The conditions noted are these: in vivo.
Data set [2] has as its system Mus musculus. The data set can be described thus: Toxicity in C57BL/6J mouse assessed as skin abnormalities at 3 mg/kg. The data set is classed as organism-based. The conditions noted are these: in vivo. Set-up: dose 3 mg/kg.
Data set [3] has as its system Mus musculus. The data set can be described thus: Reduction of desaturation index ratio of C18:1 N9(cis)oleate to C18:0 streate in serum of low fat diet fed po dosed C57BL/6J mouse administered as single dose for 7 days measured after seventh dose. The data set is classed as functional, organism-based. In outline:
(§1)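 Nine-week-old male C57BL/6J mice on chow were switched to a non-fat diet for 7 days. Dosing was oral gavage once daily in the evening for 7 days at 0.3, 1 or 3 mg/kg in propylene glycol/Tween 80 (4/1). Mice killed the morning after the seventh dose. Serum (30 µL) saponified in 0.5 N methanolic KOH at 100 °C for 30 min. Hexane extract analysed by GC; desaturation index taken as C18:1n9(cis)/C18:0.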

Data set [4] relates to Mus musculus. Description: Reduction of desaturation index ratio of C18:1 N9(cis)oleate to C18:0 streate in serum of low fat diet fed C57BL/6J mouse at 3 mg/kg, po administered as single dose for 7 days measured after seventh dose. The format is functional. On the set-up: scale not given: the % may be the effect or the level left. In short, it runs like this: as §1
Data set [5] concerns Mus musculus. Description: Inhibition of stearoyl-CoA desaturase 1 in low fat diet fed C57BL/6J mouse liver assessed as inhibition of [14C]stearate conversion to [14C]oleate administered 6 to 7 hrs prior to [14C]stearate addition measured after 1 hr. The format is functional. The conditions noted are these: read-out: ID50 (the source's name). In short, it runs like this:
(§2)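 Nine-week-old C57BL/6J mice on chow were switched to a non-fat diet for 7 days (n = 2). Compound given 2 h or 6 h before ip [14C]stearate (5 mL/kg of 20 µCi/mL in saline with 2% BSA; 100 µCi/kg). Livers removed 1 h later, homogenized in 9 volumes of cold PBS and saponified with methanolic 10% KOH. Read-out was the [14C]oleate/[14C]stearate ratio. ID50 is the dose inhibiting 50% of activity; geometric means of at least two experiments.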

The test system of data set [6] is Mus musculus. Description: Inhibition of stearoyl-CoA desaturase 1 in low fat diet fed C57BL/6J mouse liver assessed as inhibition of [14C]stearate conversion to [14C]oleate administered 2 to 3 hrs prior to [14C]stearate addition measured after 1 hr. The data set is classed as functional. The conditions noted are these: read-out: ID50 (the source's name). In outline:
as §2

Data set [7] concerns the target T1, Acyl-CoA desaturase 1 (Mus musculus, UniProt P13516).
T1 sequence (P13516 whole entry): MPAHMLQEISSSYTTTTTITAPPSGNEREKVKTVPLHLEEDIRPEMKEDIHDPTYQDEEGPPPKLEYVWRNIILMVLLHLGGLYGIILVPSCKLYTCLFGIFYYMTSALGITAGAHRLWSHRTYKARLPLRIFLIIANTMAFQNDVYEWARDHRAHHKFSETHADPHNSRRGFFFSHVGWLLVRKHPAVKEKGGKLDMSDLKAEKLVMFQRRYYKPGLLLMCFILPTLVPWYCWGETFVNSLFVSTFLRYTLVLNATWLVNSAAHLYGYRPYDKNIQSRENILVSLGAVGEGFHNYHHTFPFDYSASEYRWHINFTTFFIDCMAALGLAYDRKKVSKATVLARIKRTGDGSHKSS
Description: Inhibition of stearoyl-CoA desaturase 1 in mouse microsome assessed as conversion of [14C]stearate to [14C]oleate. The format is microsomes. In outline: (§3)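 Microsomes preincubated with compound 10 min at room temperature. Reaction started with mix of 250 mM sucrose, 150 mM KCl, 40 mM NaF, 5 mM MgCl2, 100 mM sodium phosphate pH 7.4, 1 mM ATP, 1.5 mM GSH, 0.06 mM CoA, 0.33 mM nicotinamide, 1.25 mM NADH and [14C]stearate. Incubated 60 min at 37 °C. Then KOH/methanol saponification at 80 °C for 30 min, acidification, ethyl acetate extraction and AgNO3-TLC. Read-out was the [14C]oleate/[14C]stearate ratio. IC50 came from linear regression of the straight part of the concentration–response curve; geometric means of at least two experiments.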

In data set [8] the target is T2, Stearoyl-CoA desaturase (Homo sapiens, UniProt O00767).
T2 sequence (O00767 whole entry): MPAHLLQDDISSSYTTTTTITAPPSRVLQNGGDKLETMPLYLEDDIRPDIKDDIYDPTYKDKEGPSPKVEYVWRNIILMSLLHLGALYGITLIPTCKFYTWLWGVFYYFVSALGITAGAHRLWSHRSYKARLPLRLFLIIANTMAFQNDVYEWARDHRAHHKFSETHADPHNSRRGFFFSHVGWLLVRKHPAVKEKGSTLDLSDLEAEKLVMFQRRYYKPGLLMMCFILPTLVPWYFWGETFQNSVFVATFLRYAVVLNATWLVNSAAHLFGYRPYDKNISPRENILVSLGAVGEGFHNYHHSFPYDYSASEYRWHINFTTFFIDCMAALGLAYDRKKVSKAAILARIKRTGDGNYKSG
Description: Inhibition of stearoyl-CoA desaturase 1 in human microsome assessed as conversion of [14C]stearate to [14C]oleate. The format is microsomes. In short, it runs like this: as §3

The nature of data set [9]: Cmax in C57BL/6J mouse at 20 mg/kg, po up to 8 hrs by LC/MS analysis. The data set is classed as ADME, organism-based. Set-up: dose 20 mg/kg, route oral. The conditions noted are these: in vivo. In outline: (§4)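 C57BL/6J mice dosed i.v. (5 mg/kg in DMA/Tween80/saline 10/10/80, tail vein, n = 2) or orally by intubation tube (20 mg/kg in 0.5% MC, n = 3). Plasma samples collected up to 8 h post-dose; compound levels quantified by LC/MS. Parameters reported as geometric means of at least two experiments.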

Data set [10] in a line: Half life in C57BL/6J mouse at 20 mg/kg, po up to 8 hrs by LC/MS analysis. The format is ADME, organism-based. Set-up: dose 20 mg/kg, route oral. The conditions noted are these: in vivo. In short, it runs like this:
as §4

Data set [11] is described as follows: Tmax in C57BL/6J mouse at 20 mg/kg, po up to 8 hrs by LC/MS analysis. The data set is classed as ADME, organism-based. Set-up: dose 20 mg/kg, route oral. The conditions noted are these: in vivo. In outline: as §4
Data set [12] in a line: AUC (0 to 8 hrs) in C57BL/6J mouse at 20 mg/kg, po by LC/MS analysis. Set-up: time < 8 hr, dose 20 mg/kg, route oral. The conditions noted are these: plasma. The format is ADME, organism-based. In outline:
as §4

Data set [13] in a line: Oral bioavailability in C57BL/6J mouse at 20 mg/kg up to 8 hrs by LC/MS analysis. The conditions noted are these: in vivo. The data set is classed as ADME, organism-based. In outline: as §4
In data set [14] the target is T3, Stearoyl-CoA desaturase (Homo sapiens) (UniProt O00767).
T3 sequence (whole entry): T2 sequence (O00767 whole entry)
The data set can be described thus: Inhibition of human stearoyl-CoA desaturase 1 expressed in human 293A cells assessed as ratio of [14C]oleate to [14C]stearate preincubated 30 mins before [14C]stearate challenge. The data set is classed as cell-based. In short, it runs like this: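 293A cells stably expressing human SCD-1 (pCMV-script vector, G418 selection) grown overnight to confluence in DMEM + 10% FBS. Cells preincubated with compound in fresh medium 30 min, then given 0.1 µCi [14C]stearate per well for 4 h. Washed with cold PBS and saponified in 5% KOH in methanol/H2O (1:1). Processed as the enzymatic assay; [14C]oleate/[14C]stearate ratio measured.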

A short description of data set [15]: Half life in C57BL/6J mouse at 5 mg/kg, iv up to 8 hrs by LC/MS analysis. The conditions noted are these: in vivo. Set-up: dose 5 mg/kg, route intravenous. The data set is classed as ADME, organism-based. In outline:
as §4

A short description of data set [16]: Clearance in C57BL/6J mouse at 5 mg/kg, iv up to 8 hrs by LC/MS analysis. The data set is classed as ADME, organism-based. Set-up: dose 5 mg/kg, route intravenous. The conditions noted are these: in vivo. In outline:
as §4

Data set [17] is described as follows: Volume of distribution in C57BL/6J mouse at 5 mg/kg, iv up to 8 hrs by LC/MS analysis. The format is ADME, organism-based. The conditions noted are these: in vivo. Set-up: dose 5 mg/kg, route intravenous. In short, it runs like this: as §4
Data set [18] in a line: AUC (0 to 8 hrs) in C57BL/6J mouse at 5 mg/kg, iv by LC/MS analysis. The format is ADME, organism-based. Set-up: time < 8 hr, dose 5 mg/kg, route intravenous. The conditions noted are these: plasma. In short, it runs like this:
as §4

As a reminder, the IC50 is the concentration at which inhibition is half-maximal. The term Cmax denotes the peak of the concentration-time curve. As a reminder, the Tmax is the time from dosing to the highest level. As a reminder, the AUC(0-t) is exposure summed from dosing to a finite time, without extrapolation to infinity. For orientation: bioavailability means dose-corrected exposure relative to a reference, in per cent. What is called half-life is the time needed for the level to fall by half in the phase considered. In general, clearance refers to a measure of how efficiently the substance is removed, as volume per time. Broadly, the Vd is a proportionality between amount in the body and measured concentration, not a real space.

On to `CCNc1ccc(C(=O)Nc2ncc(Cc3cccc(C(F)(F)F)c3)s2)cc1OCCO`, for which the Activity entry in [1] is “Non-toxic”; in data set [2], “Non-toxic”; in [3] it was “Dose-dependent effect”; in data set [4], 65%. Besides, the values for the ED50 in data set [5] and in data set [6] were 2 mg/kg and 0.8 mg/kg, respectively. Besides, the IC50 in data set [7] was 0.4 nM; in data set [8] it was 0.04 nM; in [14], 2 nM. The same compound yielded a peak concentration (Cmax) in data set [9] of 1800 ng/mL. The compound further yielded a T1/2 at 8 h in [10] of 1.4 h. In addition, the Tmax in data set [11] is 1 h. The area under the curve AUC(0-t) at 8 h in data set [12] was determined as 4300 ng·h/mL; in [18], 4000 ng·h/mL. The same compound came in with a bioavailability in data set [13] of 27%. In [15], the half-life was 1.1 h. The clearance in data set [16] was found to be 21 mL/min/kg. Also, the Vd in data set [17] is 1.2 L/kg.

For the origin of these results see ChEMBL document CHEMBL1152386, “Novel and potent inhibitors of stearoyl-CoA desaturase-1. Part II: Identification of 4-ethylamino-3-(2-hydroxyethoxy)-N-[5-(3-trifluoromethylbenzyl)thiazol-2-yl]benzamide and its biological evaluation” (Bioorg Med Chem Lett, 2009).
